ChEMBL document CHEMBL4359830, “Discovery and structure-activity relationship of novel diphenylthiazole derivatives as BTK inhibitor with potent activity against B cell lymphoma cell lines” (Eur J Med Chem, 2019)

Key:
Raji [1] = assay: Induction of apoptosis in human Raji cells assessed as late apoptotic cells at 3 uM measured after 15 mins by Annexin-V-APC staining-based flow cytometric analysis (reference value: 0.57 %); format: functional
Raji [2] = assay: Cell cycle arrest in human Raji cells assessed as accumulation at G2/M phase at 1 uM measured after 48 hrs by propidium iodide/RNase staining based flow cytometric analysis (reference value: 18.14 %); format: functional
Ramos [3] = assay: Cell cycle arrest in human Ramos cells assessed as accumulation at G2/M phase at 0.1 uM measured after 48 hrs by propidium iodide/RNase staining based flow cytometric analysis (reference value: 5.98 %); format: functional
Raji [4] = assay: Antiproliferative activity against human Raji cells at 40 uM measured after 72 hrs by CCK-8 assay relative to control; format: functional; settings: Homo sapiens, Raji, 72 h
Method in brief: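 Ramos or Raji cells in RPMI-1640 with 10% FBS and 1% penicillin-streptomycin at 37 °C, 5% CO2. Seeded at 2000–3000 cells/well one day before compound addition. Exposure 72 h, then CCK-8 with absorbance at 450 nm. […] Single-point inhibition at 40 µM reported as mean ± standard deviation.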

Raji [5] = assay: Induction of apoptosis in human Raji cells assessed as early apoptotic cells at 0.1 uM measured after 15 mins by Annexin-V-APC staining-based flow cytometric analysis (reference value: 0.021 %); format: functional
Raji [6] = assay: Induction of apoptosis in human Raji cells assessed as early apoptotic cells at 5 uM measured after 15 mins by Annexin-V-APC staining-based flow cytometric analysis (reference value: 0.021 %); format: functional
Raji [7] = assay: Cell cycle arrest in human Raji cells assessed as accumulation at G0/G1 phase at 0.1 uM measured after 48 hrs by propidium iodide/RNase staining based flow cytometric analysis (reference value: 48.68 %); format: functional
Raji [8] = assay: Induction of apoptosis in human Raji cells assessed as late apoptotic cells at 0.1 uM measured after 15 mins by Annexin-V-APC staining-based flow cytometric analysis (reference value: 0.57 %); format: functional
Ramos [9] = assay: Cell cycle arrest in human Ramos cells assessed as accumulation at G2/M phase at 5 uM measured after 48 hrs by propidium iodide/RNase staining based flow cytometric analysis (reference value: 5.98 %); format: functional
Ramos [10] = assay: Induction of apoptosis in human Ramos cells assessed as late apoptotic cells at 5 uM measured after 15 mins by Annexin-V-APC staining-based flow cytometric analysis (reference value: 1.85 %); format: functional
Ramos [11] = assay: Induction of apoptosis in human Ramos cells assessed as late apoptotic cells at 1 uM measured after 15 mins by Annexin-V-APC staining-based flow cytometric analysis (reference value: 1.85 %); format: functional
Ramos [12] = assay: Induction of apoptosis in human Ramos cells assessed as viable cells at 0.1 uM measured after 15 mins by Annexin-V-APC staining-based flow cytometric analysis (reference value: 96.5 %); format: functional; settings: 0.25 h, read-out: Activity
Ramos [13] = assay: Induction of apoptosis in human Ramos cells assessed as necrotic cells at 1 uM measured after 15 mins by Annexin-V-APC staining-based flow cytometric analysis (reference value: 1.50 %); format: functional
Raji [14] = assay: Induction of apoptosis in human Raji cells assessed as late apoptotic cells at 1 uM measured after 15 mins by Annexin-V-APC staining-based flow cytometric analysis (reference value: 0.57 %); format: functional
Raji [15] = assay: Cell cycle arrest in human Raji cells assessed as accumulation at S phase at 0.1 uM measured after 48 hrs by propidium iodide/RNase staining based flow cytometric analysis (reference value: 33.18 %); format: functional
Raji [16] = assay: Cell cycle arrest in human Raji cells assessed as accumulation at G2/M phase at 5 uM measured after 48 hrs by propidium iodide/RNase staining based flow cytometric analysis (reference value: 18.14 %); format: functional
Raji [17] = assay: Cell cycle arrest in human Raji cells assessed as accumulation at S phase at 5 uM measured after 48 hrs by propidium iodide/RNase staining based flow cytometric analysis (reference value: 33.18 %); format: functional
Raji [18] = assay: Induction of apoptosis in human Raji cells assessed as viable cells at 5 uM measured after 15 mins by Annexin-V-APC staining-based flow cytometric analysis (reference value: 97.5 %); format: functional; settings: Homo sapiens, Raji, 0.25 h; read-out: Activity
Ramos [19] = assay: Induction of apoptosis in human Ramos cells assessed as early apoptotic cells at 3 uM measured after 15 mins by Annexin-V-APC staining-based flow cytometric analysis (reference value: 0.14 %); format: functional
Raji [20] = assay: Induction of apoptosis in human Raji cells assessed as early apoptotic cells at 1 uM measured after 15 mins by Annexin-V-APC staining-based flow cytometric analysis (reference value: 0.021 %); format: functional
Raji [21] = assay: Induction of apoptosis in human Raji cells assessed as viable cells at 3 uM measured after 15 mins by Annexin-V-APC staining-based flow cytometric analysis (reference value: 97.5 %); format: functional; settings: 0.25 h, read-out: Activity
[22] = molecular target: Tyrosine-protein kinase BTK (Homo sapiens, UniProt Q06187); assay: Inhibition of human recombinant full length N-terminal His tagged BTK expressed in baculovirus infected Sf9 cells using poly (Glu,Tyr) 4:1 as substrate measured after 60 mins in presence of ATP by ADP-Glo kinase assay
Sequence of Tyrosine-protein kinase BTK (Q06187 whole entry): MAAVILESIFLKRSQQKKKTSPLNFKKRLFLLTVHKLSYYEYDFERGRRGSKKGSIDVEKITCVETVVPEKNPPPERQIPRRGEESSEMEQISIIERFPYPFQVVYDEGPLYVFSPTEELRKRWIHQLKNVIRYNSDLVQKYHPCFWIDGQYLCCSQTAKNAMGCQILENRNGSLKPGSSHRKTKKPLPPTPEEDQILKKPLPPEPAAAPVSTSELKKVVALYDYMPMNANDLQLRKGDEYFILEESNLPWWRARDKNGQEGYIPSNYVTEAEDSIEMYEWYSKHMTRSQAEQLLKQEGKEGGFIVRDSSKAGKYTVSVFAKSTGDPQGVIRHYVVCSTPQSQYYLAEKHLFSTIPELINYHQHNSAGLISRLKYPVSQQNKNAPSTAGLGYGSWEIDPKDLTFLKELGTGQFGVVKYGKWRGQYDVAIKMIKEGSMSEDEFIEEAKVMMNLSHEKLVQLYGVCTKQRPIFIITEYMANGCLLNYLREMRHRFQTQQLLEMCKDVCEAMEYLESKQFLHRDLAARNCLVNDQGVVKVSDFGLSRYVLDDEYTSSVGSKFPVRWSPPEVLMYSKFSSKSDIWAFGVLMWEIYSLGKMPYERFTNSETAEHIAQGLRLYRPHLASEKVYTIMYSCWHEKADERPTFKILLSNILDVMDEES

Ramos [23] = assay: Cell cycle arrest in human Ramos cells assessed as accumulation at S phase at 1 uM measured after 48 hrs by propidium iodide/RNase staining based flow cytometric analysis (reference value: 56.35 %); format: functional
Raji [24] = assay: Induction of apoptosis in human Raji cells assessed as viable cells at 1 uM measured after 15 mins by Annexin-V-APC staining-based flow cytometric analysis (reference value: 97.5 %); format: functional; settings: 0.25 h, read-out: Activity
Ramos [25] = assay: Induction of apoptosis in human Ramos cells assessed as late apoptotic cells at 0.1 uM measured after 15 mins by Annexin-V-APC staining-based flow cytometric analysis (reference value: 1.85 %); format: functional
Ramos [26] = assay: Cell cycle arrest in human Ramos cells assessed as accumulation at S phase at 5 uM measured after 48 hrs by propidium iodide/RNase staining based flow cytometric analysis (reference value: 56.35 %); format: functional
Raji [27] = assay: Cell cycle arrest in human Raji cells assessed as accumulation at G0/G1 phase at 1 uM measured after 48 hrs by propidium iodide/RNase staining based flow cytometric analysis (reference value: 48.68 %); format: functional
Raji [28] = assay: Induction of apoptosis in human Raji cells assessed as early apoptotic cells at 3 uM measured after 15 mins by Annexin-V-APC staining-based flow cytometric analysis (reference value: 0.021 %); format: functional
Ramos [29] = assay: Induction of apoptosis in human Ramos cells assessed as necrotic cells at 5 uM measured after 15 mins by Annexin-V-APC staining-based flow cytometric analysis (reference value: 1.50 %); format: functional
Ramos [30] = assay: Induction of apoptosis in human Ramos cells assessed as viable cells at 3 uM measured after 15 mins by Annexin-V-APC staining-based flow cytometric analysis (reference value: 96.5 %); format: functional; settings: 0.25 h, read-out: Activity
Raji [31] = assay: Induction of apoptosis in human Raji cells assessed as necrotic cells at 5 uM measured after 15 mins by Annexin-V-APC staining-based flow cytometric analysis (reference value: 1.87 %); format: functional

Compound: CN1CCN(c2ccc(Nc3nc(-c4cccc(NC(=O)c5ccc(F)c(Cl)c5)c4)sc3C(N)=O)cc2)CC1
- Activity (Raji [1]): 1.52%
- Activity (Raji [2]): 24.53%
- Activity (Ramos [3]): 8.33%
- inhibition at 40 µM (Raji [4]): 94.4%
- Activity (Raji [5]): 0.01%
- Activity (Raji [6]): 0.091%
- Activity (Raji [7]): 47.04%
- Activity (Raji [8]): 0.44%
- Activity (Ramos [9]): 2.17%
- Activity (Ramos [10]): 72.4%
- Activity (Ramos [11]): 2.23%
- viability at 0.1 µM (Ramos [12]): 96.4%
- Activity (Ramos [13]): 2.04%
- Activity (Raji [14]): 0.53%
- Activity (Raji [15]): 33.63%
- Activity (Raji [16]): 16.19%
- Activity (Raji [17]): 1.26%
- viability at 5 µM (Raji [18]): 0.15%
- Activity (Ramos [19]): 0.052%
- Activity (Raji [20]): 0%
- viability at 3 µM (Raji [21]): 95.6%
- IC50 [22]: 90 nM
- Activity (Ramos [23]): 33.13%
- viability at 1 µM (Raji [24]): 97.6%
- Activity (Ramos [25]): 1.88%
- Activity (Ramos [26]): 14.14%
- Activity (Raji [27]): 54%
- Activity (Raji [28]): 0%
- Activity (Ramos [29]): 25.7%
- viability at 3 µM (Ramos [30]): 87.3%
- Activity (Raji [31]): 32%
